# Assay outcomes from PubChem.
# The full list was thinned out, with hits kept by preference.
# NALP1 yeast inh: NALP1 inhibition | S. cerevisiae NALP1/ASC/caspase-1 growth, X-gal OD620, 72 h | inhibition, % at 10 µM | 0.61% of 280,000 active | AID 2071; in the data active = inhibition mostly above about 24%, no sharp cut-off; inactive = mostly below about 32%
# T cruzi inh: blocks replication of Trypanosoma cruzi | T. cruzi beta-gal in NIH3T3, luminescence, 90 h | inhibition, % (no concentration beside the values) | 1.4% of 300,000 active;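 active = mean inhibition across valid replicates above about 55%, limit read from the data; inconclusive = mean below that limit but half or more replicates reach it; inactive = mean below it, under half of replicates reach it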;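 also: signal also drops with host cell toxicity which is not excluded here; higher percent means less beta-gal luminescence so fewer parasites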
#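 compound dosing = single 50 nL compound addition per well in DMSO | material = NIH/3T3 host cells with β-galactosidase reporter T. cruzi | input = 5,000 host fibroblasts per well | timing = ≥90 h infection period, 3 h prior cell attachment | read-out basis = percent inhibition of parasite-derived β-gal signal | detection = GalScreen β-gal luminescence, detergent lysis, 60 min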
# Calb FLC: C. albicans growth modulation with fluconazole. 0.57% of 300,000 active. AID 1979. growth inhibition, % (no concentration beside the values). C. albicans CaCi-2 + fluconazole, Alamar Blue growth, 48 h;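 active = growth inhibition above about 58% in most replicates, limit read from the data, passing the limit was not always enough; inconclusive = exactly half the replicates above a set limit; inactive = most replicates below a set limit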;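 also: all wells also contain fluconazole at 8 µg/ml as a sub-toxic cotreatment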
# PolyA inhibitor: blocks polyadenylation in yeast reporter cells | S. cerevisiae SKY197-pL101 polyadenylation reporter, beta-gal luminescence; efflux-impaired pdr1/pdr3 knockout yeast; score 100 = 6 SD above DMSO | activity score, % at 12 µM | 0.02% of 300,000 active;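 active = lowest replicate activity score at least 50, where 100 means six control SD above control mean; inconclusive = lowest score under 50 but half or more replicates reach 50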;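 also: yeast exposed to compound for 9 h at 30 °C; higher score means more reporter readthrough which indicates perturbed polyadenylation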
# Lmaj promast: reduces viability of Leishmania major promastigotes. resazurin fluorescence viability. inhibition, % at 10 µM. 9% of 200,000 active; in the data active = inhibition above about 50%;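 also: promastigotes grown with compound for 44 hours at 28 °C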
# NLRP3 yeast inh: inhibitors of NALP3 inflammasome in yeast; 0.39% of 330,000 active; inhibition, % at 10 µM; Yeast reconstituted NLRP3/ASC/caspase-1, beta-gal luminescence, 24 h;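 active = inhibition of 50% or more; inactive = inhibition below 50%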
# Numbers stand for hits; . = inactive; ? = inconclusive; / = not tested or not shown.
SMILES,NALP1 yeast inh,T cruzi inh,Calb FLC,PolyA inhibitor,Lmaj promast,NLRP3 yeast inh
O=C(/C=C/c1ccc(S(=O)(=O)N2CCOCC2)cc1)NC(=S)Nc1ccc(Cl)cc1Cl,.,.,.,.,.,.
O=C(Cn1cnc([N+](=O)[O-])n1)N/N=C/c1cc(Cl)ccc1O,.,.,.,.,100,.
O=C(O)c1ccccc1SC1CC(=O)N(c2ccc3c(c2)OCO3)C1=O (configuration not stated),.,.,.,.,.,.
COc1ccc(Nc2nc(-c3c[nH]c4ccccc34)cs2)cc1,.,.,.,.,85,.
COCCN(Cc1cn[nH]c1-c1ccc2cc(OC)ccc2c1)C(C)C,.,65,.,.,/,.
CC(=O)N1CCN(c2ccc(S(=O)(=O)N3CCCCC3)cc2[N+](=O)[O-])CC1,/,/,/,/,/,.
O=C(c1ccco1)N1CCCN(Cc2nc(-c3ccc4c(c3)OCO4)no2)CC1,.,.,.,.,.,.
Cc1nnsc1C(=O)N/N=C/c1ccc2ccccc2c1O,.,55,.,.,100,.
O=C(CCCSc1nc(-c2ccco2)cc(C(F)(F)F)n1)Nc1ccc2c(c1)OCO2,/,.,.,.,.,.
CCOC(=O)C1CCCN(C(=O)c2ccc3nc(-c4cccc(OC)c4)oc3c2)C1 (configuration not stated),.,.,.,.,/,.
CCOC(=O)c1cnc2ccc(C)cc2c1NCCO,.,.,.,?,.,.
C/C(=N\N=C(/N)SC1CC(=O)N(c2ccc(Br)cc2)C1=O)c1cccs1 (configuration not stated),.,.,.,.,100,.
Cc1ccc2nc(-c3ccsc3)c(NC3CCCC3)n2c1,.,.,.,.,.,.
CC1=NOC(=O)/C1=C\c1ccc(-c2cc(Cl)ccc2Cl)o1,.,.,.,.,99,.
O=C(Nc1ccc(S(=O)(=O)N2CCCC2)cc1)c1cccs1,.,.,.,.,.,.
CCOC(=O)c1[nH]c2c(c1-c1ccccc1)C(=O)CC(c1ccc(OC)c(OC)c1)C2 (configuration not stated),.,.,.,.,54,.
Cc1oc2c(CN(C)C)c(O)ccc2c(=O)c1-c1ccc2ccccc2n1,.,.,.,.,76,.
CCOC(=O)N1CCC(n2c(SCC(=O)NCCC3=CCCCC3)nc3ccccc3c2=O)CC1,.,.,.,.,70,.
CCOc1ccc(-c2nc(-c3cccnc3)no2)cc1OCC,.,.,.,.,81,.
O=C(c1ccc(S(=O)(=O)c2ccc(F)cc2)c([N+](=O)[O-])c1)N1CCCCCC1,.,.,.,.,98,.
CC1(C)CC(NC(=O)c2coc(=O)c(Br)c2)CC(C)(C)N1,.,.,.,.,.,.
CC(=O)Nc1cccc(C(=O)OC(C)C(=O)N2CCc3ccccc32)c1 (configuration not stated),/,.,.,.,/,.
COc1ccc(C(=O)Nc2c(N)nc(SCC(=O)N3CCCCCC3)[nH]c2=O)cc1OC,.,.,.,.,.,.
CC(=O)c1cccc(NC(=O)c2ccc(C)o2)c1,.,.,.,.,.,.
O=C(CSc1nnc(-c2ccc(S(=O)(=O)N3CCCC3)cc2)o1)NCc1ccco1,.,.,.,.,88.2,.
SMILES,NALP1 yeast inh,T cruzi inh,Calb FLC,PolyA inhibitor,Lmaj promast,NLRP3 yeast inh
O=C(c1ccco1)N1CCN(Cc2csc(-c3ccccc3Cl)n2)CC1,.,.,.,.,/,.
COc1ccc(OCC(O)Cn2c(=N)n(CCN3CCCCC3)c3ccccc32)cc1 (configuration not stated),.,/,/,/,100.1,.
CCCC(CCC)C(=O)Oc1cc(C)[nH]c(=O)c1[N+](=O)[O-],.,.,.,.,.,.
COc1cc(/C=C2\SC(c3ccc(C)cc3)=NC2=O)ccc1O,.,.,.,.,100,.
Cc1ccc(/C(N)=N/OC(=O)N2CCOCC2)cc1,.,55,.,.,.,.
COc1ccc([C@H]2CC(=O)C=C(c3ccc(Oc4ccccc4)cc3)C2)cc1OC,/,/,/,/,/,.
CNC(=S)N(CCCN(C)C)Cc1cc2cc3c(cc2[nH]c1=O)OCCO3,.,.,.,.,/,.
COc1ccc(-n2ncc3c(NCCN4CCOCC4)ncnc32)cc1,.,.,.,.,92,.
Cn1c(-c2ccccc2)cnc1NCc1cccc([N+](=O)[O-])c1,.,.,.,.,/,.
C/C=C/c1ccc(OCCCCN2CCN(CC)CC2)c(OC)c1,.,.,.,.,86,.
O=C(/C=C/c1ccc(N2CCCCC2)c([N+](=O)[O-])c1)c1ccc(S(=O)(=O)N2CCCC2)cc1,.,.,.,.,100.4,/
CC(C)CNC(=O)CC(=O)N/N=C/c1ccc(F)cc1,.,.,.,.,.,.
CCOC(=O)N1CCN(CC(O)COc2ccccc2C(C)C)CC1 (configuration not stated),.,/,.,/,70,.
COc1ccccc1CCNCc1ccc(OC)c(OCc2ccccc2)c1,.,.,.,.,100.3,.
CC1(C)CC(O)CC(C)(C)N1CC(O)COCCOc1ccc(Br)cc1 (configuration not stated),.,.,.,.,.,.
COC(=O)c1cc(S(=O)(=O)N2CCCCCC2)c[nH]1,.,.,.,.,/,.
O=C1c2cc(N3CCCC3)c([N+](=O)[O-])cc2C(=O)N1c1ccccc1,.,.,.,.,60,.
Cc1cc(C(C)(C)C)ccc1OC(=O)C1=CC=CN2CCS(=O)(=O)N=C12,/,/,/,/,/,.
O=C(NCc1ccco1)c1cc(-c2cccc(Cl)c2)on1,.,.,.,.,.,.
Cc1ccc(O)c(C(=O)c2cc(C(=O)NCCc3ccccc3)c(=O)n(CCc3ccccc3)c2)c1,.,61,.,.,99,.
Cc1ccc(C(O)(C(=O)NN(C(=O)c2ccccc2)c2ccccc2)c2ccc(C)cc2)cc1,.,.,.,.,.,.
COc1ccc(/C=C/C2=CCN(Cc3ccc(OC)cc3)CC2)cc1,.,58,.,.,91,.
Cc1cc(-c2cn3ccccc3n2)c(C)n1-c1ccccc1,.,62,.,.,.,.
CC(C)CC(=O)NC(c1ccccc1)c1c(O)ccc2ccccc12 (configuration not stated),.,.,.,.,/,.
COC(=O)c1ccc(C2NCCc3cc(OC)c(OC)cc32)cc1 (configuration not stated),.,.,.,.,/,.
CO/N=C/c1ccc(N2CCCC2)c([N+](=O)[O-])c1,.,.,.,.,.,.
Clc1cc(Br)ccc1OCCOCCN1CCOCC1,.,.,.,.,96,.
Cc1ccc(CNC(=O)c2ccc(F)c(S(=O)(=O)N3CCOCC3)c2)cc1,/,/,/,/,/,.
COc1cc(C=O)ccc1OCCOCCOc1cc(C)ccc1Cl,.,.,.,.,73,.
